{"data": "Measurements gathered from unrelated publications", "target": "Discoidin domain-containing receptor 2 (DDR2, Homo sapiens, UniProt Q16832)", "Residues used in one study (Q16832 22-855)": "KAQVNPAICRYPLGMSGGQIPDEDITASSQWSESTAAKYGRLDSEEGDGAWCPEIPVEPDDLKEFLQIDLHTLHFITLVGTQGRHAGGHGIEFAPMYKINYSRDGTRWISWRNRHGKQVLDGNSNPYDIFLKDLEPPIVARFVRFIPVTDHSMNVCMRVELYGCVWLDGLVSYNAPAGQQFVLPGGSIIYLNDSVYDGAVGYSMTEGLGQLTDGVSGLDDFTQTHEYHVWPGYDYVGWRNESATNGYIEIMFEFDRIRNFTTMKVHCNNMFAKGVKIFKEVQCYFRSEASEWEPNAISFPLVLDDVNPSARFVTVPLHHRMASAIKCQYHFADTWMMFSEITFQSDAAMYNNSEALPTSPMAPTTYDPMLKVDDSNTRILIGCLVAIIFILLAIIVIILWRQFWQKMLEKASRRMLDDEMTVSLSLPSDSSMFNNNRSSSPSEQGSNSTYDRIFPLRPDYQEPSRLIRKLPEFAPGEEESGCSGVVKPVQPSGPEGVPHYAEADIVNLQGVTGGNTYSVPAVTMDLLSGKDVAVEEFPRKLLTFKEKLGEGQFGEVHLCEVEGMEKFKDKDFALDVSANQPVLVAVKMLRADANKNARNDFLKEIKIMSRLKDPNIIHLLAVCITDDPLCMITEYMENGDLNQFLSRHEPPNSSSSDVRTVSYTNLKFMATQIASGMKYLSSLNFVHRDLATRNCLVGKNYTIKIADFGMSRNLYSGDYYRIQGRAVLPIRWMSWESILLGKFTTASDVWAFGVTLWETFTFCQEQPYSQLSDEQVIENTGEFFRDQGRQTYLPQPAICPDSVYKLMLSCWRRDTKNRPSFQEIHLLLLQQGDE", "note": "Protocols differ between the studies behind these lines."}
{"SMILES": "O=c1[nH]c2ccccc2n1C1CCN(Cc2ccc(-c3[nH]c4cc5ncnc5cc4nc3-c3ccccc3)cc2)CC1", "read-out": "cell-free assay", "tested at": "0.5 µM", "quantity": "remaining signal", "value": "99.2%"}
{"SMILES": "C#Cc1n[nH]c2c(-c3cn([C@@H](C)c4ccccc4)c(=O)[nH]c3=O)cc(F)cc12", "read-out": "enzyme activity", "action": "inhibitor", "tested at": "0.1 µM", "quantity": "inhibition", "value": "-1.1%"}
{"SMILES": "Cn1cc(-c2cc(F)cc(N3CCn4c(cc5c4CCCC5)C3=O)c2CO)cc(Nc2ccc(N3CCN(C4COC4)CC3)cn2)c1=O", "read-out": "enzyme activity", "action": "inhibitor", "tested at": "0.1 µM", "quantity": "inhibition", "value": "-7%"}
{"SMILES": "Cn1cncc1[C@@](O)(COc1ccc(C#N)cc1-c1ccc(OC(F)(F)F)cc1)c1ccc(C#N)cc1", "read-out": "cell-free assay", "method": "competition with immobilised ligand", "tested at": "1 µM", "quantity": "remaining binding", "value": "95%"}
{"SMILES": "C#Cc1n[nH]c2c(-c3cn([C@@H](C)c4ccccn4)c(=O)[nH]c3=O)cc(F)cc12", "read-out": "enzyme activity", "action": "inhibitor", "tested at": "0.1 µM", "quantity": "inhibition", "value": "0.9%"}
{"SMILES": "N#CC1(c2ccccn2)CCN(Cc2cc(C(=O)O)c(=O)n3ccccc23)CC1", "read-out": "cell-free assay", "method": "competition with immobilised ligand", "tested at": "1 µM", "quantity": "remaining binding", "value": "100%"}
{"SMILES": "COc1cc(Nc2ncc(F)c(Nc3ccc4c(n3)NC(=O)C(C)(C)O4)n2)cc(OC)c1OC", "read-out": "binding", "method": "competition with immobilised ligand", "tested at": "10 µM", "quantity": "inhibition", "value": "86%"}
{"SMILES": "Nc1ncc(-c2nc(N3CCOCC3)nc(N3CCOCC3)n2)c(C(F)F)n1", "read-out": "cell-free assay", "method": "competition with immobilised ligand", "tested at": "10 µM", "quantity": "remaining binding", "value": "57%"}
{"SMILES": "Cc1nn(C)cc1-c1nc2c(N3CCN(Cc4ccc(Cl)cc4)CC3)c(Cl)cnc2[nH]1", "read-out": "binding", "method": "competition with immobilised ligand", "tested at": "1 µM", "quantity": "remaining binding", "value": "96%"}
{"SMILES": "COc1ncccc1-c1cnn2ccc(N3CCN(C(=O)OC(C)C)CC3)nc12", "read-out": "binding", "method": "competition with immobilised ligand", "tested at": "1 µM", "quantity": "remaining binding", "value": "36%"}
{"SMILES": "CC(C)(C)c1cc(C=C(C#N)C#N)cc(Br)c1O", "read-out": "enzyme activity", "action": "inhibitor", "tested at": "0.5 µM", "quantity": "remaining activity", "value": "105%"}
{"SMILES": "Cn1cc(-c2cccc(N3CCc4c(sc5c4CC(C)(C)C5)C3=O)c2CO)cc(Nc2ccncn2)c1=O", "read-out": "enzyme activity", "action": "inhibitor", "tested at": "1 µM", "quantity": "inhibition", "value": "1%"}
